Assays:
Format in all cases: functional
HOP-62 = assay: Growth inhibition of human HOP62 cells at 10 uM after 48 hrs; details: HOP-62, 48 h, read-out: GI
How it was run: (§1)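 Single-dose primary screen in the NCI 60 human tumour cell line panel, run at the NCI facility. The panel covers nine subpanels: leukaemia, non-small cell lung, colon, CNS, melanoma, ovarian, renal, prostate and breast. Read-out was percent growth of treated cells, shown as a mean graph and reported as percent growth inhibition.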

SN12C = assay: Growth inhibition of human SN12C cells at 10 uM after 48 hrs; details: read-out: GI
How it was run: (§2)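 NCI 60-cell-line disease-oriented human tumor panel, single-dose primary screen at 10 µM. Data given as mean-graph percent growth of treated cells, reported as percent growth inhibition (GI %).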

SR = assay: Growth inhibition of human SR cells at 10 uM after 48 hrs; details: read-out: GI; how it was run: as §2
U-251 = assay: Growth inhibition of human U251 cells at 10 uM after 48 hrs; details: U-251, 48 h, read-out: GI; how it was run: as §2
TK-10 = assay: Growth inhibition of human TK10 cells at 10 uM after 48 hrs; details: TK-10, 48 h, read-out: GI; how it was run: as §2
K562 = assay: Growth inhibition of human K562 cells at 10 uM after 48 hrs; details: K562, 48 h, read-out: GI; how it was run: as §1
T47D = assay: Growth inhibition of human T47D cells at 10 uM after 48 hrs; details: read-out: GI; how it was run: as §2
[1] = Cytotoxicity against human non-small cell lung cancer cells at 10 uM after 48 hrs; details: Cancer cell lines; how it was run: as §1
[2] = Cytotoxicity against human renal cancer cells at 10 uM after 48 hrs; details: Cancer cell lines
SF-295 = assay: Growth inhibition of human SF295 cells at 10 uM after 48 hrs; details: SF-295, 48 h, read-out: GI; how it was run: as §2
SK-MEL-5 = assay: Growth inhibition of human SK-MEL-5 cells at 10 uM after 48 hrs; details: SK-MEL-5, 48 h, read-out: GI; how it was run: as §2
[3] = Growth inhibition of human EKVX cells at 10 uM after 48 hrs; details: read-out: GI; how it was run: as §1
[4] = Growth inhibition of human NCI-ADR-RES cells at 10 uM after 48 hrs; details: read-out: GI; how it was run: as §1
[5] = Growth inhibition of human OVCAR4 cells at 10 uM after 48 hrs; details: OVCAR-4, 48 h, read-out: GI; how it was run: as §1
[6] = Cytotoxicity against human prostate cancer cells at 10 uM after 48 hrs; details: Cancer cell lines
SK-OV-3 = assay: Growth inhibition of human SKOV3 cells at 10 uM after 48 hrs; details: SK-OV-3, 48 h, read-out: GI; how it was run: as §2
NCI-H23 = assay: Growth inhibition of human NCI-H23 cells at 10 uM after 48 hrs; details: NCI-H23, 48 h, read-out: GI; how it was run: as §1
[7] = Growth inhibition of human UO31 cells at 10 uM after 48 hrs; details: UO-31, 48 h, read-out: GI; how it was run: as §2
SF-268 = assay: Growth inhibition of human SF268 cells at 10 uM after 48 hrs; details: SF-268, 48 h, read-out: GI; how it was run: as §2
PC-3 = assay: Growth inhibition of human PC3 cells at 10 uM after 48 hrs; details: PC-3, 48 h, read-out: GI; how it was run: as §1
SNB-75 = assay: Growth inhibition of human SNB75 cells at 10 uM after 48 hrs; details: SNB-75, 48 h, read-out: GI; how it was run: as §2
[8] = Growth inhibition of human OVCAR5 cells at 10 uM after 48 hrs; details: OVCAR-5, 48 h, read-out: GI; how it was run: as §1
[9] = Cytotoxicity against human colon cancer cells at 10 uM after 48 hrs; details: Cancer cell lines; how it was run: as §1
OVCAR-3 = assay: Growth inhibition of human OVCAR3 cells at 10 uM after 48 hrs; details: OVCAR-3, 48 h, read-out: GI; how it was run: as §1
DU-145 = assay: Growth inhibition of human DU145 cells at 10 uM after 48 hrs; details: DU-145, 48 h, read-out: GI; how it was run: as §1
[10] = Growth inhibition of human Hs 578T cells at 10 uM after 48 hrs; details: read-out: GI; how it was run: as §1
A549 = assay: Growth inhibition of human A549 cells at 10 uM after 48 hrs; details: A549, 48 h, read-out: GI; how it was run: as §1
MDA-MB-231 = assay: Growth inhibition of human MDA-MB-231 cells at 10 uM after 48 hrs; details: MDA-MB-231, 48 h, read-out: GI; how it was run: as §1
ACHN = assay: Growth inhibition of human ACHN cells at 10 uM after 48 hrs; details: read-out: GI; how it was run: as §1
NCI-H226 = assay: Growth inhibition of human NCI-H226 cells at 10 uM after 48 hrs; details: NCI-H226, 48 h, read-out: GI; how it was run: as §1
SK-MEL-28 = assay: Growth inhibition of human SK-MEL-28 cells at 10 uM after 48 hrs; details: SK-MEL-28, 48 h, read-out: GI; how it was run: as §2
[11] = Growth inhibition of human RXF393 cells at 10 uM after 48 hrs; details: RXF 393, 48 h, read-out: GI; how it was run: as §1
NCI-H322M = assay: Growth inhibition of human NCI-H322M cells at 10 uM after 48 hrs; details: read-out: GI; how it was run: as §1
[12] = Growth inhibition of human SF539 cells at 10 uM after 48 hrs; details: SF-539, 48 h, read-out: GI; how it was run: as §2
Malme-3M = assay: Growth inhibition of human MALME-3M cells at 10 uM after 48 hrs; details: read-out: GI; how it was run: as §1
[13] = Cytotoxicity against human CNS cancer cells at 10 uM after 48 hrs; details: Cancer cell lines
M14 = assay: Growth inhibition of human M14 cells at 10 uM after 48 hrs; details: M14, 48 h, read-out: GI; how it was run: as §1
A498 = assay: Growth inhibition of human A498 cells at 10 uM after 48 hrs; details: A498, 48 h, read-out: GI; how it was run: as §1
SNB-19 = assay: Growth inhibition of human SNB19 cells at 10 uM after 48 hrs; details: SNB-19, 48 h, read-out: GI; how it was run: as §2
MCF7 = assay: Growth inhibition of human MCF7 cells at 10 uM after 48 hrs; details: MCF7, 48 h, read-out: GI; how it was run: as §1
HL-60(TB) = assay: Growth inhibition of human HL-60(TB) cells at 10 uM after 48 hrs; details: HL-60, 48 h, read-out: GI
How it was run: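 NCI 60-cell-line human tumour panel covering nine subpanels (leukaemia, non-small cell lung, colon, CNS, melanoma, ovarian, renal, prostate, breast), run at the NCI facility. Primary screen tested a single dose of each compound. Read-out was percent growth of treated cells versus untreated cells, reported from the mean graph as percentage growth inhibition.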

[14] = read-out: LC50 (the source's name)

For `Clc1ccc(/C=C2\CCCC3=C(c4ccc(Cl)cc4)Nc4ccccc4N=C32)cc1`, the inhibition of growth at 10 µM (HOP-62) was < 30%, the inhibition of growth at 10 µM (SN12C) was < 30% and the inhibition of growth at 10 µM (SR) was 78.5%. For the same molecule, the inhibition of growth at 10 µM (U-251) was 79.2%, the inhibition of growth at 10 µM (TK-10) was < 30% and the inhibition of growth at 10 µM (K562) was 52.8%. The inhibition of growth at 10 µM (T47D) was < 30%, the GI50 [1] was 9 µM and the TGI [1] was 35.2 µM. The CC50 [1, 14] was 81.3 µM, the CC50 [2] was 64 µM and the GI50 [2] was 3.3 µM. The TGI [2] was 29.1 µM, the inhibition of growth at 10 µM (SF-295) was < 30% and the inhibition of growth at 10 µM (SK-MEL-5) was < 30%. For the same molecule, the inhibition of growth at 10 µM [3] was < 30%, the inhibition of growth at 10 µM [4] was < 30% and the inhibition of growth at 10 µM [5] was < 30%. The GI50 [6] was 5.1 µM, the LC50 [6] was > 100 µM and the TGI [6] was 61.9 µM. The inhibition of growth at 10 µM (SK-OV-3) was < 30%, the inhibition of growth at 10 µM (NCI-H23) was < 30% and the inhibition of growth at 10 µM [7] was < 30%. For the same molecule, the inhibition of growth at 10 µM (SF-268) was < 30%, the inhibition of growth at 10 µM (PC-3) was < 30% and the inhibition of growth at 10 µM (SNB-75) was < 30%. For the same molecule, the inhibition of growth at 10 µM [8] was < 30%, the GI50 [9] was 2.4 µM and the TGI [9] was 6.4 µM. The CC50 [9, 14] was 38.8 µM, the inhibition of growth at 10 µM (OVCAR-3) was 33% and the inhibition of growth at 10 µM (DU-145) was < 30%. The inhibition of growth at 10 µM [10] was < 30%, the inhibition of growth at 10 µM (A549) was < 30% and the inhibition of growth at 10 µM (MDA-MB-231) was < 30%. The inhibition of growth at 10 µM (ACHN) was < 30%, the inhibition of growth at 10 µM (NCI-H226) was < 30% and the inhibition of growth at 10 µM (SK-MEL-28) was < 30%. For the same molecule, the inhibition of growth at 10 µM [11] was 34.7%, the inhibition of growth at 10 µM (NCI-H322M) was < 30% and the inhibition of growth at 10 µM [12] was < 30%. The inhibition of growth at 10 µM (Malme-3M) was < 30%, the GI50 [13] was 4.9 µM and the TGI [13] was 52.4 µM. For the same molecule, the CC50 [13, 14] was 84.3 µM, the inhibition of growth at 10 µM (M14) was 70.9% and the inhibition of growth at 10 µM (A498) was 32.8%. For the same molecule, the inhibition of growth at 10 µM (SNB-19) was < 30%, the inhibition of growth at 10 µM (MCF7) was 64.2% and the inhibition of growth at 10 µM (HL-60(TB)) was < 30%.
